# Source: the M2OR odorant receptor database
# Target: T1, UniProt Q99NH4
# T1 sequence (whole entry): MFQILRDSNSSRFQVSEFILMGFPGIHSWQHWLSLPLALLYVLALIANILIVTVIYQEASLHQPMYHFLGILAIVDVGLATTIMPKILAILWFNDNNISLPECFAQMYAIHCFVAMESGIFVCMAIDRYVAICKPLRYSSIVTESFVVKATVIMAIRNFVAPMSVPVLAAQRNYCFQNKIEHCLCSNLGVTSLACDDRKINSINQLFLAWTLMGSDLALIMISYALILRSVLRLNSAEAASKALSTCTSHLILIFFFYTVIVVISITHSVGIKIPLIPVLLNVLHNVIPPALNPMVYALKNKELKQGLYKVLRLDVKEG
# Conditions: stereoisomer not certain
# Summary of the method: (§1)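 Each entry records the cell line, G-protein, co-transfected protein and tags used. Methods varied with the source, often transient luciferase assays in mammalian cell lines. A receptor–molecule pair is called responsive (active) if the original authors judged its signal statistically different from baseline and non-responsive (inactive) otherwise.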
row,SMILES,odorant receptor agonist call
1,O=C(O)CCCCCC(=O)O,inactive
2,O=C([O-])CCCC(=O)[O-].[H+].[H+],inactive
3,O=C(O)CCCCBr,inactive
4,O=C([O-])CCCCC(=O)[O-].[H+].[H+],inactive
5,CCCCCCCC(=O)[O-].[H+],active
6,O=C(O)CCCCCCCCCBr,inactive
7,CCCCCCCCCCC(=O)O,inactive
8,O=C([O-])CCC(=O)[O-].[H+].[H+],inactive
9,CCCCCCCCCCCC(=O)O,inactive
10,CCCCCO,inactive
11,O=C(O)CCCCCCCCCCC(=O)O,inactive
12,O=C(O)CCCBr,inactive
13,O=C(O)CCCCCCCCCC(=O)O,inactive

# Target: T2, UniProt Q9EPN9
# T2 sequence (whole entry): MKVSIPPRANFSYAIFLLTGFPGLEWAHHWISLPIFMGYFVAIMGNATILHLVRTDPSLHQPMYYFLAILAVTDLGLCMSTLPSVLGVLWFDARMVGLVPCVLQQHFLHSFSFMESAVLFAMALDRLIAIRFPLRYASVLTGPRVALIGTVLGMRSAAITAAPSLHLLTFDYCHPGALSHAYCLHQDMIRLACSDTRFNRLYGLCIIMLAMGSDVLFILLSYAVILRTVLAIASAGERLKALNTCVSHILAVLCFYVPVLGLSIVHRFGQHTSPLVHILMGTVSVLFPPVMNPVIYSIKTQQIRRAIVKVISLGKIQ
# Conditions: stereoisomer not certain
# Summary of the method: as §1
row,SMILES,odorant receptor agonist call
1,CCCC(C)=O,inactive
2,O=c1ccc2ccccc2o1,inactive
3,CCCCOC(=O)C(C)OC(=O)CCC (stereo unspecified),inactive
4,CC(=O)OCc1ccccc1,inactive
5,CCCCCCCCCS,inactive
6,CCCCCCCC(=O)[O-].[H+],inactive
7,O=C(c1ccccc1)c1ccccc1,inactive
8,CCC(C(=O)O)c1ccccc1 (stereo unspecified),active
9,O=C1CCOc2ccccc21,inactive
10,CCCCCC1=C(C)CCC1=O,inactive
11,CCCC(=O)C(C)=O,inactive
12,CC12CCC(CC1=O)C2(C)C (stereo unspecified),inactive
13,O=C1Cc2ccccc2O1,inactive
14,CCCCCO,inactive
15,C=CCOC(=O)CCCCCC,inactive
16,CC(=O)OCC=C(C)C,inactive
17,CCCCCCOC(C)=O,inactive
18,CCC(=O)O,inactive
19,CCC(=O)C(=O)CC,inactive
20,CCCCCOC(=O)CCCCC,inactive
21,CCCCCCC(=O)[O-].[H+],inactive
22,CCCCC(C)=O,inactive
23,CCCCC(=O)CC,inactive

# Target: UniProt Q9R0K2
# Conditions: stereoisomer not certain
# Summary of the method: as §1
# UniProt Q9R0K2, sequence (Q9R0K2 as listed by the source): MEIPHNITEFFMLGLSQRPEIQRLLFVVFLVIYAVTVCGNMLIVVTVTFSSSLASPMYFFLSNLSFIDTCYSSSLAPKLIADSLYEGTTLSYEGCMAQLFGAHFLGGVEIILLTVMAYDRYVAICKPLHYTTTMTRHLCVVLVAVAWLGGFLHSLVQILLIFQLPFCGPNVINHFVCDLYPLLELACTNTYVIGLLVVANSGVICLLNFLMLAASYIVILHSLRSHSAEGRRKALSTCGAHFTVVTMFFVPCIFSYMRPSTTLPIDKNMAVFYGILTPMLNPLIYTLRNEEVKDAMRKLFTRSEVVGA
row,SMILES,odorant receptor agonist call
1,CCCC(C)=O,inactive
2,O=c1ccc2ccccc2o1,inactive
3,CCCCOC(=O)C(C)OC(=O)CCC (stereo unspecified),inactive
4,CC(=O)OCc1ccccc1,inactive
5,CCCCCCCCCS,inactive
6,CCCCCCCC(=O)[O-].[H+],inactive
7,O=C(c1ccccc1)c1ccccc1,inactive
8,CCC(C(=O)O)c1ccccc1 (stereo unspecified),inactive
9,O=C1CCOc2ccccc21,inactive
10,CCCCCC1=C(C)CCC1=O,inactive
11,CCCC(=O)C(C)=O,inactive
12,CC12CCC(CC1=O)C2(C)C (stereo unspecified),inactive
13,O=C1Cc2ccccc2O1,inactive
14,CCCCCO,inactive
15,C=CCOC(=O)CCCCCC,inactive
16,CC(=O)OCC=C(C)C,inactive
17,CCCCCCOC(C)=O,inactive
18,CCC(=O)O,inactive
19,CCC(=O)C(=O)CC,inactive
20,CCCCCOC(=O)CCCCC,inactive
21,CCCCCCC(=O)[O-].[H+],inactive
22,CCCCC(C)=O,inactive
23,CCCCC(=O)CC,inactive

# Target: T3, UniProt Q9WU86
# T3 sequence (whole entry): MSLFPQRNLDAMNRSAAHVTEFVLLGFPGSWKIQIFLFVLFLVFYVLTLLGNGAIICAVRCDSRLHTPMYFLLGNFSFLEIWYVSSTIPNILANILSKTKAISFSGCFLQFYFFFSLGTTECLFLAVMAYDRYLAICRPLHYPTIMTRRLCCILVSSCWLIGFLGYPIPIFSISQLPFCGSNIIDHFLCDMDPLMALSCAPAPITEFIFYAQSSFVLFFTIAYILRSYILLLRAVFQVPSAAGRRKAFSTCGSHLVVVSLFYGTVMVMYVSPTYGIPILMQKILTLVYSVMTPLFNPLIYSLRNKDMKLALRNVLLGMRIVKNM
# Conditions: stereoisomer not certain
# Summary of the method: as §1
row,SMILES,odorant receptor agonist call
1,CCCC(C)=O,inactive
2,O=c1ccc2ccccc2o1,active
3,CCCCOC(=O)C(C)OC(=O)CCC (stereo unspecified),inactive
4,CC(=O)OCc1ccccc1,inactive
5,CCCCCCCCCS,inactive
6,CCCCCCCC(=O)[O-].[H+],inactive
7,O=C(c1ccccc1)c1ccccc1,inactive
8,CCC(C(=O)O)c1ccccc1 (stereo unspecified),inactive
9,O=C1CCOc2ccccc21,inactive
10,CCCCCC1=C(C)CCC1=O,inactive
11,CCCC(=O)C(C)=O,inactive
12,CC12CCC(CC1=O)C2(C)C (stereo unspecified),inactive
13,O=C1Cc2ccccc2O1,inactive
14,CCCCCO,inactive
15,C=CCOC(=O)CCCCCC,inactive
16,CC(=O)OCC=C(C)C,inactive
17,CCCCCCOC(C)=O,inactive
18,CCC(=O)O,inactive
19,CCC(=O)C(=O)CC,inactive
20,CCCCCOC(=O)CCCCC,inactive
21,CCCCCCC(=O)[O-].[H+],inactive
22,CCCCC(C)=O,inactive
23,CCCCC(=O)CC,inactive

# Target: T4, UniProt Q9WU94
# T4 sequence (whole entry): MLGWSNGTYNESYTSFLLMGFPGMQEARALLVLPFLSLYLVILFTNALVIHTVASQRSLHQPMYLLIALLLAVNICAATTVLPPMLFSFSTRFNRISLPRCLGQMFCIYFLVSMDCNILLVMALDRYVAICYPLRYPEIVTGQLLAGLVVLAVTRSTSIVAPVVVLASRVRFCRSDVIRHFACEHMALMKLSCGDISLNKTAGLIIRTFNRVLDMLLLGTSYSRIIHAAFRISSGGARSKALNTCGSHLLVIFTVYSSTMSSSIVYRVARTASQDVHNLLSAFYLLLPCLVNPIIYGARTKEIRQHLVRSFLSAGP
# Conditions: stereoisomer not certain
# Summary of the method: as §1
row,SMILES,odorant receptor agonist call
1,CCCC(C)=O,inactive
2,O=C(O)CCCCCC(=O)O,inactive
3,O=C(O)CCCCBr,inactive
4,O=C([O-])CCCCC(=O)[O-].[H+].[H+],inactive
5,CCCCCCCC(=O)[O-].[H+],inactive
6,CCCCOC(=O)CCC,inactive
7,CCCCCO,inactive
8,O=C(O)CCCBr,inactive
9,CCCCCCC(=O)[O-].[H+],inactive

# Target: T5, UniProt Q9WVD7
# T5 sequence (whole entry): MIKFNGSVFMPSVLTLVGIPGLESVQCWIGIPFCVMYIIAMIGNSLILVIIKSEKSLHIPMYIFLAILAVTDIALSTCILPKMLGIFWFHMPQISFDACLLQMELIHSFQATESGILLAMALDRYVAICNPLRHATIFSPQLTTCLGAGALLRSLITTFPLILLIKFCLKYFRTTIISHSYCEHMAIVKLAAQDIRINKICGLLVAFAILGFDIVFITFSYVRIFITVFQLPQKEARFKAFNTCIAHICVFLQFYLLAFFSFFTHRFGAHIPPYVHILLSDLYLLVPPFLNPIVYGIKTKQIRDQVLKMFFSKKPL
# Conditions: stereoisomer not certain
# Summary of the method: as §1
row,SMILES,odorant receptor agonist call
1,O=C(O)CCCCCC(=O)O,inactive
2,O=C(O)CCCCBr,inactive
3,O=C([O-])CCCCC(=O)[O-].[H+].[H+],inactive
4,CCCCCCCC(=O)[O-].[H+],active
5,CCCCCO,inactive
6,O=C(O)CCCBr,inactive
7,CCCCCCC(=O)[O-].[H+],active

# Target: UniProt Q9WVD9
# Conditions: stereoisomer not certain
# Summary of the method: as §1
# UniProt Q9WVD9, sequence (Q9WVD9 as listed by the source): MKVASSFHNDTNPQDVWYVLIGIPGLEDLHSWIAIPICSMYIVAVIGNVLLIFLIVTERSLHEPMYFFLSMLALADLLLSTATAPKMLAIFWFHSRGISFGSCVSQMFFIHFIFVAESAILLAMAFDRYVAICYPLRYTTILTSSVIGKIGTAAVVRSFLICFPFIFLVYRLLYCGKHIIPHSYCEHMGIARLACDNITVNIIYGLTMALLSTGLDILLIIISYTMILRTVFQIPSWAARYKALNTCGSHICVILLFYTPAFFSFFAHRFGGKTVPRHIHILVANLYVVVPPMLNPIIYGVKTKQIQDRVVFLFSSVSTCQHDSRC
row,SMILES,odorant receptor agonist call
1,CCCC(C)=O,inactive
2,O=c1ccc2ccccc2o1,inactive
3,CCCCOC(=O)C(C)OC(=O)CCC (stereo unspecified),inactive
4,CC(=O)OCc1ccccc1,inactive
5,CCCCCCCCCS,inactive
6,CCCCCCCC(=O)[O-].[H+],inactive
7,O=C(c1ccccc1)c1ccccc1,inactive
8,CCC(C(=O)O)c1ccccc1 (stereo unspecified),inactive
9,O=C1CCOc2ccccc21,inactive
10,CCCCCC1=C(C)CCC1=O,inactive
11,CCCC(=O)C(C)=O,inactive
12,CC12CCC(CC1=O)C2(C)C (stereo unspecified),inactive
13,O=C1Cc2ccccc2O1,inactive
14,CCCCCO,inactive
15,C=CCOC(=O)CCCCCC,inactive
16,CC(=O)OCC=C(C)C,inactive
17,CCCCCCOC(C)=O,inactive
18,CCC(=O)O,inactive
19,CCC(=O)C(=O)CC,inactive
20,CCCCCOC(=O)CCCCC,inactive
21,CCCCCCC(=O)[O-].[H+],active
22,CCCCC(C)=O,inactive
23,CCCCC(=O)CC,inactive
